# Laboratory results as given in ChEMBL document CHEMBL4689842, “EUbOPEN Chemogenomics Library wave 1” (2021).
# Values joined by “and” are separate entries in the source; they are usually repeats but may differ in a detail not shown here. Equal values may be shown once.
# Tested on: HEK-293T
# Experiment: Multiplex assay against HEK293T;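 as to Population Tubulin-Different-Phenotype (%): share of the cells with healthy nuclei that show this phenotype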
# Type: toxicity, cell-based
# Details: human
# Method in brief: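 At seeding, live cells were stained with Hoechst33342, BioTracker Green Microtubule Cytoskeleton Dye, MitoTracker Red and Annexin V Alexa Fluor 680. After compound addition they were imaged on a CQ1 microscope at 37°C and 5% CO2, and CellPathfinder machine-learning gating sorted them into Hoechst high-intensity objects or normal cells, with normal cells further split into healthy, pyknosed or fragmented nuclei and pyknosed cells into mitotic or apoptotic. Tubulin, mitochondrial-mass and membrane-permeability phenotypes are given as per cents of cells with healthy nuclei.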
# [1] = 12 h, 1 µM, compound concentration 1 uM, replicate 1
# [2] = 12 h, 1 µM, compound concentration 1 uM, replicate 2
# [3] = 12 h, 10 µM, compound concentration 10 uM, replicate 1
# [4] = 12 h, 10 µM, compound concentration 10 uM, replicate 2
# [5] = 24 h, 1 µM, compound concentration 1 uM, replicate 1
# [6] = 24 h, 1 µM, compound concentration 1 uM, replicate 2
# [7] = 24 h, 10 µM, compound concentration 10 uM, replicate 1
# [8] = 24 h, 10 µM, compound concentration 10 uM, replicate 2
# [9] = 48 h, 10 µM, compound concentration 10 uM, replicate 1
# [10] = 48 h, 10 µM, compound concentration 10 uM, replicate 2
# [11] = 48 h, 1 µM, compound concentration 1 uM, replicate 1
# [12] = 48 h, 1 µM, compound concentration 1 uM, replicate 2
smiles,measurement,setting,value
NC(=O)Nc1cc(-c2cccc(F)c2)sc1C(=O)N[C@H]1CCCNC1 [AZD-7762],Population Fragmented Nuclei (%),[1],18%
same,Population Healthy Nuclei (%),[1],54%
same,Population Hoechst High Intensity Objects (%),[1],13%
same,Population Mitochondria Different-Phenotype (%),[1],5%
same,Population Normal (%),[1],86%
same,Population Pyknosed Nuclei (%),[1],26%
same,Population Tubulin-Different-Phenotype (%),[1],3%
same,Total Cell Count,[1],661
same,Population Apoptotic (%),[2],18%
same,Population Fragmented Nuclei (%),[2],6%
same,Population Healthy Nuclei (%),[2],73%
same,Population Hoechst High Intensity Objects (%),[2],5%
same,Population Membrane Permeable-Phenotype (%),[2],5%
same,Population Mitochondria Different-Phenotype (%),[2],20%
same,Population Mitotic Cells (%),[2],81%
same,Population Normal (%),[2],94%
same,Population Pyknosed Nuclei (%),[2],19%
same,Population Tubulin-Different-Phenotype (%),[2],25%
same,Total Cell Count,[2],1132
same,Population Fragmented Nuclei (%),[3],28% and 23%
same,Population Hoechst High Intensity Objects (%),[3],18% and 14%
same,Population Membrane Permeable-Phenotype (%),[3],5% and 4%
same,Population Normal (%),[3],81% and 85%
same,Population Pyknosed Nuclei (%),[3],59% and 21%
same,Population Apoptotic (%),[4],27% and 9%
same,Population Fragmented Nuclei (%),[4],8% and 10%
same,Population Healthy Nuclei (%),[4],28% and 66%
same,Population Hoechst High Intensity Objects (%),[4],4% and 2%
same,Population Membrane Permeable-Phenotype (%),[4],0% and 3%
same,Population Mitochondria Different-Phenotype (%),[4],30% and 18%
same,Population Mitotic Cells (%),[4],72% and 90%
same,Population Normal (%),[4],95% and 97%
same,Population Pyknosed Nuclei (%),[4],63% and 22%
same,Population Tubulin-Different-Phenotype (%),[4],14% and 21%
same,Population Apoptotic (%),[5],19%
same,Population Fragmented Nuclei (%),[5],18%
same,Population Healthy Nuclei (%),[5],42%
same,Population Hoechst High Intensity Objects (%),[5],12%
same,Population Membrane Permeable-Phenotype (%),[5],9%
same,Population Mitochondria Different-Phenotype (%),[5],7%
same,Population Mitotic Cells (%),[5],80%
same,Population Normal (%),[5],87%
same,Population Pyknosed Nuclei (%),[5],38%
same,Population Tubulin-Different-Phenotype (%),[5],14%
same,Total Cell Count,[5],632
same,Population Apoptotic (%),[6],35%
same,Population Fragmented Nuclei (%),[6],8%
same,Population Healthy Nuclei (%),[6],39%
same,Population Hoechst High Intensity Objects (%),[6],6%
same,Population Membrane Permeable-Phenotype (%),[6],8%
same,Population Mitochondria Different-Phenotype (%),[6],33%
same,Population Mitotic Cells (%),[6],64%
same,Population Normal (%),[6],93%
same,Population Pyknosed Nuclei (%),[6],51%
same,Population Tubulin-Different-Phenotype (%),[6],62%
same,Total Cell Count,[6],1019
same,Population Apoptotic (%),[7],26% and 66%
same,Population Fragmented Nuclei (%),[7],22% and 33%
same,Population Hoechst High Intensity Objects (%),[7],13% and 14%
same,Population Membrane Permeable-Phenotype (%),[7],8% and 0%
same,Population Mitotic Cells (%),[7],73% and 33%
same,Population Normal (%),[7],86% and 85%
same,Population Pyknosed Nuclei (%),[7],36% and 58%
same,Population Tubulin-Different-Phenotype (%),[7],36% and 50%
same,Population Apoptotic (%),[8],52% and 23%
same,Population Fragmented Nuclei (%),[8],12% and 17%
same,Population Hoechst High Intensity Objects (%),[8],6% and 5%
same,Population Membrane Permeable-Phenotype (%),[8],10%
same,Population Mitochondria Different-Phenotype (%),[8],20% and 48%
same,Population Mitotic Cells (%),[8],47% and 76%
same,Population Normal (%),[8],93% and 95%
same,Population Pyknosed Nuclei (%),[8],80% and 47%
same,Population Tubulin-Different-Phenotype (%),[8],30% and 63%
same,Population Apoptotic (%),[9],75%
same,Population Fragmented Nuclei (%),[9],43%
same,Population Healthy Nuclei (%),[9],3%
same,Population Hoechst High Intensity Objects (%),[9],21%
same,Population Membrane Permeable-Phenotype (%),[9],0%
same,Population Mitochondria Different-Phenotype (%),[9],100%
same,Population Mitotic Cells (%),[9],25%
same,Population Normal (%),[9],78%
same,Population Pyknosed Nuclei (%),[9],53%
same,Population Tubulin-Different-Phenotype (%),[9],0%
same,Total Cell Count,[9],191
same,Population Fragmented Nuclei (%),[10],13%
same,Population Healthy Nuclei (%),[10],12%
same,Population Hoechst High Intensity Objects (%),[10],8%
same,Population Membrane Permeable-Phenotype (%),[10],5%
same,Population Mitochondria Different-Phenotype (%),[10],66%
same,Population Mitotic Cells (%),[10],24%
same,Population Normal (%),[10],91%
same,Population Pyknosed Nuclei (%),[10],74%
same,Population Tubulin-Different-Phenotype (%),[10],61%
same,Total Cell Count,[10],161
Cc1[nH]c(/C=C2\C(=O)Nc3ccc(S(=O)(=O)N(C)c4cccc(Cl)c4)cc32)c(C)c1C(=O)N1CCN(C)CC1,Population Apoptotic (%),[1],60%
same,Population Fragmented Nuclei (%),[1],7%
same,Population Healthy Nuclei (%),[1],47%
same,Population Hoechst High Intensity Objects (%),[1],16%
same,Population Membrane Permeable-Phenotype (%),[1],7%
same,Population Mitochondria Different-Phenotype (%),[1],93%
same,Population Mitotic Cells (%),[1],39%
same,Population Normal (%),[1],83%
same,Population Pyknosed Nuclei (%),[1],44%
same,Population Tubulin-Different-Phenotype (%),[1],91%
same,Total Cell Count,[1],198
same,Population Apoptotic (%),[2],23%
same,Population Fragmented Nuclei (%),[2],6%
same,Population Healthy Nuclei (%),[2],46%
same,Population Hoechst High Intensity Objects (%),[2],4%
same,Population Membrane Permeable-Phenotype (%),[2],18%
same,Population Mitochondria Different-Phenotype (%),[2],52%
same,Population Mitotic Cells (%),[2],76%
same,Population Normal (%),[2],95%
same,Population Pyknosed Nuclei (%),[2],47%
same,Population Tubulin-Different-Phenotype (%),[2],71%
same,Total Cell Count,[2],243
same,Population Apoptotic (%),[3],67%
same,Population Fragmented Nuclei (%),[3],12%
same,Population Healthy Nuclei (%),[3],29%
same,Population Hoechst High Intensity Objects (%),[3],15%
same,Population Membrane Permeable-Phenotype (%),[3],5%
same,Population Mitochondria Different-Phenotype (%),[3],90%
same,Population Mitotic Cells (%),[3],32%
same,Population Normal (%),[3],84%
same,Population Pyknosed Nuclei (%),[3],57%
same,Population Tubulin-Different-Phenotype (%),[3],98%
same,Total Cell Count,[3],214
same,Population Apoptotic (%),[4],50%
same,Population Fragmented Nuclei (%),[4],4%
same,Population Healthy Nuclei (%),[4],40%
same,Population Hoechst High Intensity Objects (%),[4],5%
same,Population Membrane Permeable-Phenotype (%),[4],19%
same,Population Mitochondria Different-Phenotype (%),[4],57%
same,Population Mitotic Cells (%),[4],50%
same,Population Normal (%),[4],94%
same,Population Pyknosed Nuclei (%),[4],55%
same,Population Tubulin-Different-Phenotype (%),[4],93%
same,Total Cell Count,[4],157
same,Population Apoptotic (%),[5],55%
same,Population Fragmented Nuclei (%),[5],11%
same,Population Healthy Nuclei (%),[5],48%
same,Population Hoechst High Intensity Objects (%),[5],18%
same,Population Membrane Permeable-Phenotype (%),[5],3%
same,Population Mitochondria Different-Phenotype (%),[5],85%
same,Population Mitotic Cells (%),[5],44%
same,Population Normal (%),[5],81%
same,Population Pyknosed Nuclei (%),[5],40%
same,Population Tubulin-Different-Phenotype (%),[5],86%
same,Total Cell Count,[5],212
same,Population Apoptotic (%),[6],24%
same,Population Fragmented Nuclei (%),[6],4%
same,Population Healthy Nuclei (%),[6],56%
same,Population Hoechst High Intensity Objects (%),[6],3%
same,Population Membrane Permeable-Phenotype (%),[6],7%
same,Population Mitochondria Different-Phenotype (%),[6],57%
same,Population Mitotic Cells (%),[6],75%
same,Population Normal (%),[6],96%
same,Population Pyknosed Nuclei (%),[6],38%
same,Population Tubulin-Different-Phenotype (%),[6],71%
same,Total Cell Count,[6],295
same,Population Apoptotic (%),[7],88%
same,Population Fragmented Nuclei (%),[7],15%
same,Population Healthy Nuclei (%),[7],27%
same,Population Hoechst High Intensity Objects (%),[7],12%
same,Population Membrane Permeable-Phenotype (%),[7],5%
same,Population Mitochondria Different-Phenotype (%),[7],100%
same,Population Mitotic Cells (%),[7],11%
same,Population Normal (%),[7],87%
same,Population Pyknosed Nuclei (%),[7],56%
same,Population Tubulin-Different-Phenotype (%),[7],98%
same,Total Cell Count,[7],230
same,Population Apoptotic (%),[8],83%
same,Population Fragmented Nuclei (%),[8],7%
same,Population Healthy Nuclei (%),[8],35%
same,Population Hoechst High Intensity Objects (%),[8],4%
same,Population Membrane Permeable-Phenotype (%),[8],10%
same,Population Mitochondria Different-Phenotype (%),[8],81%
same,Population Mitotic Cells (%),[8],16%
same,Population Normal (%),[8],95%
same,Population Pyknosed Nuclei (%),[8],57%
same,Population Tubulin-Different-Phenotype (%),[8],96%
same,Total Cell Count,[8],162
same,Population Apoptotic (%),[11],55%
same,Population Fragmented Nuclei (%),[11],14%
same,Population Healthy Nuclei (%),[11],56%
same,Population Hoechst High Intensity Objects (%),[11],19%
same,Population Membrane Permeable-Phenotype (%),[11],2%
same,Population Mitochondria Different-Phenotype (%),[11],66%
same,Population Mitotic Cells (%),[11],44%
same,Population Normal (%),[11],80%
same,Population Pyknosed Nuclei (%),[11],29%
same,Population Tubulin-Different-Phenotype (%),[11],74%
same,Total Cell Count,[11],246
same,Population Apoptotic (%),[12],31%
same,Population Fragmented Nuclei (%),[12],4%
same,Population Healthy Nuclei (%),[12],75%
same,Population Hoechst High Intensity Objects (%),[12],1%
same,Population Membrane Permeable-Phenotype (%),[12],8%
same,Population Mitochondria Different-Phenotype (%),[12],20%
same,Population Mitotic Cells (%),[12],68%
same,Population Normal (%),[12],98%
same,Population Pyknosed Nuclei (%),[12],19%
same,Population Tubulin-Different-Phenotype (%),[12],54%
same,Total Cell Count,[12],469
same,Population Apoptotic (%),[9],92%
same,Population Fragmented Nuclei (%),[9],17%
same,Population Healthy Nuclei (%),[9],30%
same,Population Hoechst High Intensity Objects (%),[9],15%
same,Population Membrane Permeable-Phenotype (%),[9],5%
same,Population Mitochondria Different-Phenotype (%),[9],100%
same,Population Mitotic Cells (%),[9],7%
same,Population Normal (%),[9],84%
same,Population Pyknosed Nuclei (%),[9],52%
same,Population Tubulin-Different-Phenotype (%),[9],96%
same,Total Cell Count,[9],223
same,Population Fragmented Nuclei (%),[10],4%
same,Population Healthy Nuclei (%),[10],54%
same,Population Hoechst High Intensity Objects (%),[10],3%
same,Population Membrane Permeable-Phenotype (%),[10],9%
same,Population Mitochondria Different-Phenotype (%),[10],68%
same,Population Normal (%),[10],96%
same,Population Pyknosed Nuclei (%),[10],41%
same,Total Cell Count,[10],178
